pEC50, pKi: −log10 of the molar value. The source made the active and inactive calls. The rule behind the calls is not given here.
Columns and labels:
[1] = Stability of the compound in aqueous solution (JP1) assessed as residual ratio at pH 1.2 up to 2 weeks by HPLC analysis relative to initial level; type: physicochemical
In short: (§1)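 Peptides in aqueous solution at pH 1.2 (JP1, containing 10% acetonitrile), 3, 5 or 7 were kept in the dark at 37 °C for up to 2 weeks. Peptide remaining was quantified from HPLC peak area, with detection at 230–280 nm. The residual ratio (stability index) was expressed relative to the time-0 amount, taken as 100%.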

[2] = Mean residence time in Sprague-Dawley rat at 1 mg/kg, sc after 24 hrs by LC-MS/MS analysis; type: ADME, organism-based; parameters: dose 1 mg/kg, route subcutaneous; conditions: in vivo
In short: (§2)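 Single subcutaneous dose of 1 mg/kg in male Crl:CD(SD) rats, n = 3 per group. Blood was sampled from 5 min to 24 h (5, 10, 15, 30 min; 1, 2, 4, 8, 24 h). Plasma was deproteinized with formic acid/methanol and acetonitrile, and peptide levels were measured by LC-MS. Noncompartmental analysis per animal gave Cmax, Tmax, AUC0-24h, MRT and BA; values are mean ± SD (n = 3).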

[3] = Mean residence time in Sprague-Dawley rat at 1 mg/kg, iv after 24 hrs by LC-MS/MS analysis; type: ADME, organism-based; parameters: dose 1 mg/kg, route intravenous; conditions: in vivo
In short: (§3)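 Male Crl:CD(SD) rats (3 per group) got a single intravenous dose of 1 mg/kg. Blood was drawn at 5, 10, 15 and 30 min and at 1, 2, 4, 8 and 24 h. Plasma proteins were removed with 0.2% formic acid/methanol and acetonitrile, and the supernatant was treated with 0.4% formic acid. Peptide was quantified by LC-MS. Noncompartmental parameters were derived per rat, reported as mean ± SD (n = 3).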

[4] = Stability of the compound in aqueous solution assessed as residual ratio at pH 5 up to 1 week by HPLC analysis relative to initial level; type: physicochemical; in short: as §1
[5] = Stability of the compound in aqueous solution assessed as residual ratio at pH 3 up to 1 week by HPLC analysis relative to initial level; type: physicochemical; in short: as §1
[6] = AUC (0 to 24 hrs) in Sprague-Dawley rat at 1 mg/kg, sc after 24 hrs by LC-MS/MS analysis; type: ADME, organism-based; parameters: time < 24 hr, dose 1 mg/kg, route subcutaneous; conditions: plasma; in short: as §2
[7] = Stability of the compound in aqueous solution assessed as residual ratio at pH 7 up to 1 week by HPLC analysis relative to initial level; type: physicochemical; in short: as §1
[8] = Total clearance in Sprague-Dawley rat at 1 mg/kg, iv after 24 hrs by LC-MS/MS analysis; type: ADME, organism-based; parameters: dose 1 mg/kg, route intravenous; conditions: in vivo; in short: as §3
[9] = Stability of the compound in aqueous solution (JP1) assessed as residual ratio at pH 1.2 up to 1 week by HPLC analysis relative to initial level; type: physicochemical; in short: as §1
[10] = Bioavailability in Sprague-Dawley rat at 1 mg/kg, sc after 24 hrs by LC-MS/MS analysis; type: ADME, organism-based; conditions: in vivo; in short: as §2
[11] = target: T1, KiSS-1 receptor (Rattus norvegicus, UniProt Q924U1); assay: Displacement of radioligand from rat KISS1R transfected in CHO cells; type: cell-based
[12] = target: T1, KiSS-1 receptor; assay: Agonist activity at rat KISS1R transfected in CHO cells assessed as intracellular calcium flux after 24 hrs by functional FLIPR assay; type: cell-based
[13] = Stability of the compound in aqueous solution assessed as residual ratio at pH 5 up to 2 weeks by HPLC analysis relative to initial level; type: physicochemical; in short: as §1
[14] = test system: Rattus norvegicus; assay: Testosterone-suppressive activity in Crl:CD(SD) rat assessed as number of animal with plasma testosterone level below the limit of detection […], sc through osmotic pumps measured after 6 days by RIA; type: functional
[15] = target: T2, KiSS-1 receptor (Homo sapiens, UniProt Q969F8); assay: Displacement of radioligand from human KISS1R transfected in CHO cells; type: cell-based
In short: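 Binding used membrane fractions prepared from CHO cells expressing recombinant human KISS1R.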

[16] = test system: Rattus norvegicus; assay: Testosterone-suppressive activity in Crl:CD(SD) rat assessed as plasma testosterone level below the limit of detection at 10 to 100 pmol/hr, sc continuous administration through osmotic pumps measured up to 1 week by RIA; type: functional, organism-based
In short: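 Peptide in 50% DMSO was diluted in distilled water to 10, 30 or 100 μM pump solutions, giving 10–100 pmol/h by subcutaneous ALZET osmotic pump in male Crl:CD(SD) rats (n = 5). Vehicle served as control. Plasma testosterone was measured by RIA after 1 or 4 weeks, with values below 0.04 ng/mL set to 0.04. Results are mean ± SD of five rats, tested by one-tailed Shirley–Williams test versus vehicle.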

[17] = test system: Rattus norvegicus; assay: Testosterone-suppressive activity in Crl:CD(SD) rat assessed as number of animal with plasma testosterone level below the limit of detection at 0.03 mol/hr, sc through osmotic pumps measured after 6 days by RIA; type: functional
[18] = C5min in Sprague-Dawley rat at 1 mg/kg, iv after 5 mins by LC-MS/MS analysis; conditions: in vivo, read-out: Cmin
[19] = target: T2, KiSS-1 receptor; assay: Agonist activity at human KISS1R transfected in CHO cells assessed as intracellular calcium flux after 24 hrs by functional FLIPR assay; type: cell-based
In short: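 CHO cells stably expressing human KISS1R were seeded at 15 000 cells/mL, cultured 24 h, then loaded with fluo-3 for 1 h at 37 °C in HBSS/HEPES (pH 7.4) with probenecid and FBS. Cells were washed in HBSS with 2.5 mM probenecid. Peptides came from 1 mM DMSO stocks diluted in buffer containing probenecid, 0.2% BSA and 0.1% CHAPS. Fluorescence was recorded on FLIPR for 3 min; peak counts over 0–180 s gave agonist activity.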

[20] = Stability of the compound in aqueous solution assessed as residual ratio at pH 7 up to 2 weeks by HPLC analysis relative to initial level; type: physicochemical; in short: as §1
[21] = AUC (0 to 24 hrs) in Sprague-Dawley rat at 1 mg/kg, iv after 24 hrs by LC-MS/MS analysis; type: ADME, organism-based; parameters: time < 24 hr, dose 1 mg/kg, route intravenous; conditions: plasma; in short: as §3
[22] = Stability of the compound in aqueous solution assessed as residual ratio at pH 3 up to 2 weeks by HPLC analysis relative to initial level; type: physicochemical; in short: as §1
[23] = Cmax in Sprague-Dawley rat at 1 mg/kg, sc after 24 hrs by LC-MS/MS analysis; type: ADME, organism-based; parameters: dose 1 mg/kg, route subcutaneous; conditions: in vivo; in short: as §2
[24] = test system: Rattus norvegicus; assay: Testosterone-suppressive activity in Crl:CD(SD) rat assessed as number of animal with plasma testosterone level below the limit of detection at 0.05 mol/hr, sc through osmotic pumps measured after 6 days by RIA; type: functional
[25] = Volume of distribution at steady state in Sprague-Dawley rat at 1 mg/kg, iv after 24 hrs by LC-MS/MS analysis; type: ADME, organism-based; parameters: dose 1 mg/kg, route intravenous; conditions: in vivo, read-out: Vdss; in short: as §3
[26] = Tmax in Sprague-Dawley rat at 1 mg/kg, sc after 24 hrs by LC-MS/MS analysis; type: ADME, organism-based; parameters: dose 1 mg/kg, route subcutaneous; conditions: in vivo; in short: as §2
[27] = test system: Rattus norvegicus; assay: Testosterone-suppressive activity in Crl:CD(SD) rat assessed as number of animal with plasma testosterone level below the limit of detection at 2 nmol/hr, sc through osmotic pumps measured after 6 days by RIA; type: functional
In short: (§4)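 Peptide was dissolved in distilled water or 50% DMSO as 0.1–2 mM pump solutions and delivered by ALZET osmotic pumps implanted subcutaneously in the back of 9-week-old male Crl:CD(SD) rats (n = 5) under ether. Controls received distilled-water pumps. After 6 days, rats were decapitated and plasma was recovered with aprotinin/EDTA. Testosterone was measured by RIA, and the number of rats below the detection limit (0.04 ng/mL) was counted.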

[28] = test system: Rattus norvegicus; assay: Testosterone-suppressive activity in Crl:CD(SD) rat assessed as number of animal with plasma testosterone level below the limit of detection at 0.5 nmol/hr, sc through osmotic pumps measured after 6 days by RIA; type: functional; in short: as §4
[29] = test system: Rattus norvegicus; assay: Testosterone-suppressive activity in Crl:CD(SD) rat assessed as number of animal with plasma testosterone level below the limit of detection at 0.1 nmol/hr, sc through osmotic pumps measured after 6 days by RIA; type: functional; in short: as §4
[30] = test system: Rattus norvegicus; assay: Testosterone-suppressive activity in Crl:CD(SD) rat assessed as number of animal with plasma testosterone level below the limit of detection at 0.3 nmol/hr, sc through osmotic pumps measured after 6 days by RIA; type: functional; in short: as §4

T2 sequence (Q969F8 whole entry): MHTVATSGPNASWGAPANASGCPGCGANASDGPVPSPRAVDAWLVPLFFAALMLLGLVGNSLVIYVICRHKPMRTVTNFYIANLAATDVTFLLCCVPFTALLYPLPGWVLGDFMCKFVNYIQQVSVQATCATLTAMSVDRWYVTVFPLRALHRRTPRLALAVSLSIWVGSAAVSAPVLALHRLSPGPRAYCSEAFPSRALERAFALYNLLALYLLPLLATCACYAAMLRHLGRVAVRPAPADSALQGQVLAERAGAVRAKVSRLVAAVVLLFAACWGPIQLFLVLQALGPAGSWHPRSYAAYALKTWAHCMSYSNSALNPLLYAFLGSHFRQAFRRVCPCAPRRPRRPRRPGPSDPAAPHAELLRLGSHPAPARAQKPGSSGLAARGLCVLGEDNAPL
T1 sequence (Q924U1 whole entry): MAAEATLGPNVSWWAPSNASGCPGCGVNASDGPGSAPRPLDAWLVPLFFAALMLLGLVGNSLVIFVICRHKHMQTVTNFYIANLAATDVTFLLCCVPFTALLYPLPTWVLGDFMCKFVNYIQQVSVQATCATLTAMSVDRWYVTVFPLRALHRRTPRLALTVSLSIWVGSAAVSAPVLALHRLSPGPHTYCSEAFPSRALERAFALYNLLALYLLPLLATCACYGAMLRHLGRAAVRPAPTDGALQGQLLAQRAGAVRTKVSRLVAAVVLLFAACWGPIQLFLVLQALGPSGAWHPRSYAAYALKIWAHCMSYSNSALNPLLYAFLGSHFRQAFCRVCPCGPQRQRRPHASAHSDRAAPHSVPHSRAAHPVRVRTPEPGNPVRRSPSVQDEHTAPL

remaining at 336 h [1] [%] | MRT [2] [min] | MRT [3] [min] | remaining at 168 h [4] [%] | remaining at 168 h [5] [%] | AUC(0-t) at 24 h [6] [ng·h/mL] | remaining at 168 h [7] [%] | clearance [8] [mL/min/kg] | remaining at 168 h [9] [%] | bioavailability [10] [%] | pEC50 [12] | remaining at 336 h [13] [%] | pKi [15] | concentration at 5 min [18] [ng/mL] | pEC50 [19] | remaining at 336 h [20] [%] | AUC(0-t) at 24 h [21] [ng·h/mL] | remaining at 336 h [22] [%] | Cmax [23] [ng/mL] | Vd [25] [L/kg] | SMILES | other results
22.3 | 52.8 | 26.4 | 98.1 | 97.5 | 144 | 84.5 | 34.5 | 50.6 | 28.9 | 8.41 | 96.3 | 10.42 | 1450 | 9.03 | 67.6 | 497 | 95 | 114 | 0.896 | CNC(=N)NCCC[C@H](NC(=O)[C@H](CC(C)C)NC(=O)NNC(=O)[C@H](Cc1ccccc1)NC(=O)[C@@H](NC(=O)[C@H](CC(N)=O)NC(=O)[C@@H](Cc1c[nH]c2ccccc12)NC(=O)[C@@H](Cc1ccc(O)cc1)NC(C)=O)[C@@H](C)O)C(=O)N[C@@H](Cc1ccccc1)C(N)=O | pKi [11]: 10.06; Activity [14]: 0 animals; inhibition [16]: Active; Activity [17]: 4%; Activity [24]: 5%; Tmax [26]: 25.2 min
39.1 | 52.8 | 43.8 | 98.8 | 98.7 | 46 | 84.9 | 33.3 | 64.9 | 9.2 | 8.39 | 96.5 | 10.44 | 1440 | 9.00 | 72.8 | 503 | 98.2 | 47 | 1.46 | CNC(=N)NCCC[C@H](NC(=O)[C@H](CC(C)C)NC(=O)NNC(=O)[C@H](Cc1ccccc1)NC(=O)[C@@H](NC(=O)[C@H](CC(N)=O)NC(=O)[C@@H](Cc1c[nH]c2ccccc12)NC(=O)[C@H](N)Cc1ccc(O)cc1)[C@@H](C)O)C(=O)N[C@@H](Cc1c[nH]c2ccccc12)C(N)=O | Activity [27]: 100%; Activity [28]: 60%; Activity [29]: 0 rats (n = 5); Activity [30]: 60%; Tmax [26]: 11.4 min
33 | 64.2 | 41.4 | 98.5 | 98.7 | 152 | 82.6 | 13.2 | 58.3 | 12.1 | 8.39 | 97 | 10.05 | 2070 | 9.12 | 69.8 | 1260 | 96.8 | 90 | 0.547 | CNC(=N)NCCC[C@H](NC(=O)[C@H](CC(C)C)NC(=O)NNC(=O)[C@H](Cc1ccccc1)NC(=O)[C@@H](NC(=O)[C@H](CC(N)=O)NC(=O)[C@@H](Cc1ccncc1)NC(=O)[C@@H](Cc1ccc(O)cc1)NC(C)=O)[C@@H](C)O)C(=O)N[C@@H](Cc1c[nH]c2ccccc12)C(N)=O | pKi [11]: 9.77; Activity [14]: 2 animals; inhibition [16]: Active; Activity [24]: 5%; Tmax [26]: 25.2 min
